Measurements: ChEMBL document CHEMBL4052814, “GNE-781, A Highly Advanced Potent and Selective Bromodomain Inhibitor of Cyclic Adenosine Monophosphate Response Element Binding Protein, Binding Protein (CBP)” (J Med Chem, 2017)
Converted amounts (≈) assume the structure as drawn.

How the values were obtained:
Rattus norvegicus = assay: Neurotoxicity in rat assessed as effect on vocalization and hyperactivity at 250 mg/kg administered as single dose; format: toxicity, organism-based; conditions: in vivo
[1] = Protein binding in human plasma at 5 uM incubated for 4 hrs measured by LC-MS/MS method; format: ADME, cell-free; conditions: read-out: PPB (converted)
[2] = AUClast in CD-1 mouse at 1 mg/kg, iv or 5 mg/kg, po by LC-MS/MS method; format: ADME, organism-based; conditions: in vivo
Outline: (§1)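 Female CD-1 mice, 6–9 weeks, n = 3 per route. Dosed 1 mg/kg i.v. in PEG400/water (35/65) or 5 mg/kg p.o. as a suspension in 0.5% methylcellulose, 0.2% Tween 80. Serial tail-nick blood sampled to 24 h, diluted in EDTA-water. Parent drug measured by non-validated LC-MS/MS after acetonitrile precipitation with an indomethacin internal standard.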

[3] = Apparent permeability from apical side to basolateral side in MDCK cells at 10 uM measured after 180 mins by LC-MS/MS analysis; format: ADME, cell-based, Canis lupus familiaris; conditions: dog
[4] = Half life in CD-1 mouse at 1 mg/kg, iv or 5 mg/kg, po by LC-MS/MS method; format: ADME, organism-based; conditions: in vivo; outline: as §1
[5] = Cmax in beagle dog at 1 mg/kg, iv or 5 mg/kg, po by LC-MS/MS method; format: ADME, organism-based, Canis lupus familiaris; conditions: in vivo
Outline: (§2)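 Non-naïve male beagle dogs, n = 3 per route. Dosed 1 mg/kg i.v. in EtOH/PEG400/water (20/15/65) or 5 mg/kg p.o. in 0.5% methylcellulose, 0.2% Tween 80; oral groups fasted overnight until 4 h post-dose. Peripheral blood taken pre-dose to 24 h and processed to K2EDTA plasma. Analysed by non-validated LC-MS/MS.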

[6] = Kinetic solubility of the compound in PBS at 200 uM at pH 7.4 after 24 hrs by LCMS-chemiluminescence nitrogen detection assay; format: physicochemical; conditions: read-out: Kinetic_solubility
Outline: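 A 10 mM DMSO stock was diluted into PBS pH 7.4 to give 200 µM compound in 2% DMSO. Samples were shaken for 24 h at room temperature at 1000 rpm, then filtered and diluted 2-fold. Each was injected twice into LCMS-CLND and quantified against a caffeine calibration curve with correction for nitrogen count.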

[7] = Cmax in cynomolgus monkey at 1 mg/kg, iv or 5 mg/kg, po by LC-MS/MS method; format: ADME, organism-based, Macaca fascicularis; conditions: in vivo
Outline: (§3)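 Non-naïve male cynomolgus monkeys, at least 2 years old, n = 3 per route. Given 1 mg/kg i.v. in EtOH/PEG400/water (20/15/65) or 5 mg/kg p.o. in 0.5% methylcellulose, 0.2% Tween 80; oral groups fasted. Plasma (K2EDTA) collected pre-dose to 24 h. Analysed by non-validated LC-MS/MS.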

Homo sapiens = organism: Homo sapiens; assay: Selectivity ratio of IC50 for human recombinant His-tagged BRD4 bromodomain-1 to IC50 for recombinant His-tagged human CBP […]
Outline: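 TR-FRET competition binding: recombinant His-tagged bromodomains bind a biotinylated small-molecule ligand, and competing compound lowers the signal. IC50s are geometric means of at least two determinations. Selectivity is BRD4(1) IC50 (nM) divided by CBP IC50 (nM).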

[8] = Oral bioavailability in beagle dog at 5 mg/kg by LC-MS/MS method; format: ADME, organism-based, Canis lupus familiaris; conditions: in vivo; outline: as §2
[9] = target: Nucleosome-remodeling factor subunit BPTF (Homo sapiens, UniProt Q12830); assay: Displacement of biotinylated histone H3K14 peptide ligand from recombinant His-tagged BPTF (unknown origin) measured after 10 mins by TR-FRET assay
[10] = Clearance in Sprague-Dawley rat at 1 mg/kg, iv or 5 mg/kg, po by LC-MS/MS method; format: ADME, organism-based; conditions: in vivo
Outline: (§4)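 Male Sprague-Dawley rats, 6–9 weeks, n = 3 per route. Dosed 1 mg/kg i.v. in PEG400/water (35/65) or 5 mg/kg p.o. in 0.5% methylcellulose, 0.2% Tween 80; oral groups fasted overnight until 4 h post-dose. Catheter blood sampled 0.033–24 h into K2EDTA and spun to plasma. Analysed by non-validated LC-MS/MS.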

[11] = Clearance in cynomolgus monkey at 1 mg/kg, iv or 5 mg/kg, po by LC-MS/MS method; format: ADME, organism-based, Macaca fascicularis; conditions: in vivo; outline: as §3
[12] = AUClast in cynomolgus monkey at 1 mg/kg, iv or 5 mg/kg, po by LC-MS/MS method; format: ADME, organism-based, Macaca fascicularis; conditions: in vivo; outline: as §3
[13] = target: Chromatin remodeling regulator CECR2 (Homo sapiens, UniProt Q9BXF3); assay: Displacement of biotinylated histone H3K14 peptide ligand from human recombinant His-tagged CECR2 measured after 10 mins by TR-FRET assay
Chromatin remodeling regulator CECR2, sequence (Q9BXF3 whole entry): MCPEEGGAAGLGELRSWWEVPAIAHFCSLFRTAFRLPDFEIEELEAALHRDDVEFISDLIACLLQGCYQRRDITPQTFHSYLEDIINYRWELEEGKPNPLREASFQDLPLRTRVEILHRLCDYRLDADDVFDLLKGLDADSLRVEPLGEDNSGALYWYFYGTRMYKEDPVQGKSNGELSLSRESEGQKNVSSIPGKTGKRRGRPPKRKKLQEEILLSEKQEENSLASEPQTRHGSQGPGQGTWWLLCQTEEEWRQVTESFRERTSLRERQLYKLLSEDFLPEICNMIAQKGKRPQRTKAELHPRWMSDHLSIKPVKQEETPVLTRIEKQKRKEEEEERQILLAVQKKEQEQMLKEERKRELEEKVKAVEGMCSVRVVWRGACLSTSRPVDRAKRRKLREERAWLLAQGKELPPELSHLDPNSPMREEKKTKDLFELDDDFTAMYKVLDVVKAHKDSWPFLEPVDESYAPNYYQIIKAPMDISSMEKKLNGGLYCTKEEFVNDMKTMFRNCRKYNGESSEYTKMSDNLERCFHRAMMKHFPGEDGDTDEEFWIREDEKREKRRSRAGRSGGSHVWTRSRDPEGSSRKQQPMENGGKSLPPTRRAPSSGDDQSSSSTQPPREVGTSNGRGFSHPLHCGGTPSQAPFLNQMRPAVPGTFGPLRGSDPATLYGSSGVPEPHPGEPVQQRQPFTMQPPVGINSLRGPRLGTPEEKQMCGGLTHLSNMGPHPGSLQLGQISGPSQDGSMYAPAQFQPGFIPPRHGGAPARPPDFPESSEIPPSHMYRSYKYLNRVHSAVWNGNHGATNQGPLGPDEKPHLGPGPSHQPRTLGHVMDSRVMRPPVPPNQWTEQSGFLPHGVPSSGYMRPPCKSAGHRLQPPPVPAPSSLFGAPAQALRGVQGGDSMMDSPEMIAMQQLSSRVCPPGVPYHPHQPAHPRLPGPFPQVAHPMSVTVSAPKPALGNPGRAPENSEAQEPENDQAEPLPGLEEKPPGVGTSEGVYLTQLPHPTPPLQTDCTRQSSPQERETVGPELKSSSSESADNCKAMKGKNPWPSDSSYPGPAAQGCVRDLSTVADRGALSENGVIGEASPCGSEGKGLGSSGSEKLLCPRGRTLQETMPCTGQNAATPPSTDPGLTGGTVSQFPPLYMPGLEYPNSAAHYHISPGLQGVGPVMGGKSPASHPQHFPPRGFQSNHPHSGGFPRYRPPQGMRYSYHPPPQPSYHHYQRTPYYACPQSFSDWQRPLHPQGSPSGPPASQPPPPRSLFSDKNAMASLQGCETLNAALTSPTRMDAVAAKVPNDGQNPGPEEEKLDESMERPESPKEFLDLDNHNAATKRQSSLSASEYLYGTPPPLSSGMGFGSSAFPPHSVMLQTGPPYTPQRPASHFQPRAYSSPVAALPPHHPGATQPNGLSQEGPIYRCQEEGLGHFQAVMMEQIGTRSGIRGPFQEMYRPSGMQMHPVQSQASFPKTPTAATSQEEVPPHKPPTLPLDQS

[14] = Volume of distribution at steady state in cynomolgus monkey at 1 mg/kg, iv or 5 mg/kg, po by LC-MS/MS method; format: ADME, organism-based, Macaca fascicularis; conditions: in vivo, read-out: Vdss
Outline: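 Non-naïve male beagle dogs or cynomolgus monkeys, n=3 per route. Dosing was 1 mg/kg i.v. in EtOH/PEG400/water 20/15/65 or 5 mg/kg p.o. in 0.5% methylcellulose/0.2% Tween 80; the p.o. group was fasted overnight. Peripheral blood was taken pre-dose to 24 h into K2EDTA and processed to plasma. Quantified by LC-MS/MS.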

[15] = Clearance in CD-1 mouse at 1 mg/kg, iv or 5 mg/kg, po by LC-MS/MS method; format: ADME, organism-based; conditions: in vivo; outline: as §1
[16] = target: Histone acetyltransferase KAT2A (Homo sapiens, UniProt Q92830); assay: Displacement of biotinylated histone H3K14 peptide ligand from recombinant His-tagged human GCN5L2 measured after 10 mins by TR-FRET assay
[17] = target: Bromodomain-containing protein 9 (Homo sapiens, UniProt Q9H8M2); assay: Displacement of biotinylated histone H3K14 peptide ligand from human recombinant His-tagged BRD9 measured after 10 mins by TR-FRET assay
Bromodomain-containing protein 9, sequence (Q9H8M2 whole entry): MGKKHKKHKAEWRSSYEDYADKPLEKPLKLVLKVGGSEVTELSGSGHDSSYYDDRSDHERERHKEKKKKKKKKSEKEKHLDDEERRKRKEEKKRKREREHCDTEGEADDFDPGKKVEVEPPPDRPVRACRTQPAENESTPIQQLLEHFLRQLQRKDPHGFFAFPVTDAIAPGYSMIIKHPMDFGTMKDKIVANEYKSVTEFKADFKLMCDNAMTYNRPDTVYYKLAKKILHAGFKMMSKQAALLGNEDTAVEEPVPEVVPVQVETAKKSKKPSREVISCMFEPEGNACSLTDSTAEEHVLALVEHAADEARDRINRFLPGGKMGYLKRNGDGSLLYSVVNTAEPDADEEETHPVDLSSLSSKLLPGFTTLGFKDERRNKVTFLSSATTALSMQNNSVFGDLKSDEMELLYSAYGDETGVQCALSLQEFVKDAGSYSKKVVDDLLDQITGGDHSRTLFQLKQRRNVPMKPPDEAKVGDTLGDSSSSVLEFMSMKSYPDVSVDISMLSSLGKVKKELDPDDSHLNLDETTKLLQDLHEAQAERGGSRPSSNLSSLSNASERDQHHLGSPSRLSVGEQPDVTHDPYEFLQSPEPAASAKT

[18] = Volume of distribution at steady state in CD-1 mouse at 1 mg/kg, iv or 5 mg/kg, po by LC-MS/MS method; format: ADME, organism-based; conditions: in vivo, read-out: Vdss
Outline: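 Female CD-1 mice, 6–9 weeks old, n=3 per route. Dosing was 1 mg/kg i.v. in PEG400/water 35/65 or 5 mg/kg p.o. in 0.5% methylcellulose/0.2% Tween 80. Serial tail-nick blood was taken to 24 h and diluted in EDTA water. Quantified by LC-MS/MS (MRM, positive ESI), LLOQ 0.002 μM.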

[19] = Cmax in CD-1 mouse at 1 mg/kg, iv or 5 mg/kg, po by LC-MS/MS method; format: ADME, organism-based; conditions: in vivo; outline: as §1
[20] = target: Transcription initiation factor TFIID subunit 1 (Homo sapiens, UniProt P21675); assay: Displacement of biotinylated histone H3K14 peptide ligand from human recombinant His-tagged TAF1 bromodomain-1 measured after 10 mins by TR-FRET assay
[21] = target: Histone acetyltransferase p300 (Homo sapiens, UniProt Q09472); assay: Displacement of biotinylated histone H3K14 peptide ligand from human recombinant His-tagged P300 measured after 10 mins by TR-FRET assay
Histone acetyltransferase p300, sequence (Q09472 whole entry): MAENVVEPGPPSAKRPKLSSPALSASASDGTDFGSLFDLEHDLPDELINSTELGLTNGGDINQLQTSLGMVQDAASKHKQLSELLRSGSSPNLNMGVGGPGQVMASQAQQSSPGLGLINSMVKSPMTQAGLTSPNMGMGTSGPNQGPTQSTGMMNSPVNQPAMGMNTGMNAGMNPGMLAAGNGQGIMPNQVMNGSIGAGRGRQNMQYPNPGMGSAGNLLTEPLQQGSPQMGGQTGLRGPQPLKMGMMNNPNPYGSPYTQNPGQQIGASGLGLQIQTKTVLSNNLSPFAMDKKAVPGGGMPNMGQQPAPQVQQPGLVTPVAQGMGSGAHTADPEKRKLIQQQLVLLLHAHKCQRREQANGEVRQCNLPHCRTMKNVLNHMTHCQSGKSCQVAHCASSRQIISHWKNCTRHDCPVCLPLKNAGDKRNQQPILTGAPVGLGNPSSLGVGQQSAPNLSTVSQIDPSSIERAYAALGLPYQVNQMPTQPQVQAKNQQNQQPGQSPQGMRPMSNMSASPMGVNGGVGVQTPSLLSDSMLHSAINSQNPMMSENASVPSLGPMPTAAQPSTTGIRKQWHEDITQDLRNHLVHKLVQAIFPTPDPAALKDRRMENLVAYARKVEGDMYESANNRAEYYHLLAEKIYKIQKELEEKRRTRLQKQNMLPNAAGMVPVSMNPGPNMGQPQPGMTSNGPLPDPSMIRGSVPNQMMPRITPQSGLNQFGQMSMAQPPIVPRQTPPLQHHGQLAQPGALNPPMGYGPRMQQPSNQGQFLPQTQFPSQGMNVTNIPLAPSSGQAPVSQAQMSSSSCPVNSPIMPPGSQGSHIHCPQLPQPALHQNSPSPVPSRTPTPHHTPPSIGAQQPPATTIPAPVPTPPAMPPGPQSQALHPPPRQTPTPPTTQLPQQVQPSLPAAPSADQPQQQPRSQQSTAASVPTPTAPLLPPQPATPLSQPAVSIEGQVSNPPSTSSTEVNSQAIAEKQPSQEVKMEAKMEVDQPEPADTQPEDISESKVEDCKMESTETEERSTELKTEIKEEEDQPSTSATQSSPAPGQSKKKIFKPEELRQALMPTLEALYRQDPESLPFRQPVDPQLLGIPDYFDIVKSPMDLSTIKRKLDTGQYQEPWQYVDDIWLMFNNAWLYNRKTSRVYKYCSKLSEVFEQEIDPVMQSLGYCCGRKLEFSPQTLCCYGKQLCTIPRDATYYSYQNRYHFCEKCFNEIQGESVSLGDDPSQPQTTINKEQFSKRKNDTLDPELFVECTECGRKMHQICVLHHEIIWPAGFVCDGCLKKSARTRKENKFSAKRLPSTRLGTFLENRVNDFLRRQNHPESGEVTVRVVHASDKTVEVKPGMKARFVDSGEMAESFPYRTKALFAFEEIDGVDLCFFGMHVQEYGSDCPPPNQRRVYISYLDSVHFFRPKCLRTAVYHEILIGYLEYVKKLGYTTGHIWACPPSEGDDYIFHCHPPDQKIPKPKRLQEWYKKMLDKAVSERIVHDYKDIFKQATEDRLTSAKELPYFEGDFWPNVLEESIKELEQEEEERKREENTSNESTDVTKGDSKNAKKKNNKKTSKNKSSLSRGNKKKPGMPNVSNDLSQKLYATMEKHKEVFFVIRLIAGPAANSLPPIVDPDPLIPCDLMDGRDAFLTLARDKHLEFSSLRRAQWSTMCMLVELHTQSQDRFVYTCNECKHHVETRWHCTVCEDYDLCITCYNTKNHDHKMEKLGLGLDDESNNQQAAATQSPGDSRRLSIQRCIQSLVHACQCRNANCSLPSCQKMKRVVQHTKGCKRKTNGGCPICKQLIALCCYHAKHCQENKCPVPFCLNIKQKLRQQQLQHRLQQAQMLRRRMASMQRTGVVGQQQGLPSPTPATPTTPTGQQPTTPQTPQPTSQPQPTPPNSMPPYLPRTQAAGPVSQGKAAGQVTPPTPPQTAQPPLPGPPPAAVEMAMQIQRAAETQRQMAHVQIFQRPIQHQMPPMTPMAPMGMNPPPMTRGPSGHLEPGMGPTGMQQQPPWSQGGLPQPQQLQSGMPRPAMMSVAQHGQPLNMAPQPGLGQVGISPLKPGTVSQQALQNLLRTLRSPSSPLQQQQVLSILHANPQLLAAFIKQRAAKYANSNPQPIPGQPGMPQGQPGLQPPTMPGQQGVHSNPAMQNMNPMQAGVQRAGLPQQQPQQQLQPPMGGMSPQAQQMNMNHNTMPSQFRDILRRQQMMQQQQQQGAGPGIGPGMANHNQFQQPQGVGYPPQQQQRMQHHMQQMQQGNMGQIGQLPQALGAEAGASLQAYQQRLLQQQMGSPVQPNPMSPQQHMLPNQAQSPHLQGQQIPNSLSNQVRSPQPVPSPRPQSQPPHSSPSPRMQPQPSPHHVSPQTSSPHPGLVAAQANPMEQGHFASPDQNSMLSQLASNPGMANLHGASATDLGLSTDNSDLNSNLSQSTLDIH

[22] = Cmax in Sprague-Dawley rat at 1 mg/kg, iv or 5 mg/kg, po by LC-MS/MS method; format: ADME, organism-based; conditions: in vivo; outline: as §4

| fraction unbound at 4 h, 5 µM [1] | AUC(0-t) [2] | Papp A→B at 3 h, 10 µM [3] | half-life [4] | Cmax [5] | solubility kinetic at 24 h, 200 µM [6] | Cmax [7] | bioavailability [8] | IC50 [9] | clearance [10] | clearance [11] | AUC(0-t) [12] | IC50 [13] | Vd [14] | clearance [15] | IC50 [16] | IC50 [17] | Vd [18] | Compound | Activity (Rattus norvegicus) | Ratio IC50 (Homo sapiens) | further results |
| --- | --- | --- | --- | --- | --- | --- | --- | --- | --- | --- | --- | --- | --- | --- | --- | --- | --- | --- | --- | --- | --- |
| 0.16 | 6.5 µM·h | 19 ×10⁻⁶ cm/s | 1.4 h | 8.3 µM | 95 µM (≈ 49.9 µg/mL) | 1.9 µM | 100% | > 20 µM | 3.8 mL/min/kg | 18 mL/min/kg | 2.5 µM·h | > 20 µM | 1 L/kg | 5.2 mL/min/kg | > 20 µM | > 20 µM | 0.6 L/kg | CNC(=O)N1CCc2c(c(N3CCCc4cc(-c5cnn(C)c5)c(C(F)F)cc43)nn2C2CCOCC2)C1 | Non-Toxic | 5420 | Cmax [19]: 23 µM; IC50 [20]: > 20 µM; IC50 [21]: 0.0012 µM; Cmax [22]: 4.1 µM |
| 0.16 | 13.7 µM·h | 15 ×10⁻⁶ cm/s | 1.1 h | 5.1 µM | 76 µM (≈ 38.8 µg/mL) | 1.6 µM | 94% | > 20 µM | 16 mL/min/kg | 7.4 mL/min/kg | 8.5 µM·h | 14 µM | 1.4 L/kg | 8.8 mL/min/kg | > 20 µM | > 20 µM | 0.81 L/kg | CC(=O)N1CCc2c(c(N3CCCc4cc(-c5cnn(C)c5)c(C(F)F)cc43)nn2C2CCOCC2)C1 | Toxic | 3820 | Cmax [19]: 4.2 µM; IC50 [20]: > 20 µM; IC50 [21]: 0.0013 µM; Cmax [22]: 3.2 µM |
